Compound activity deposited in PubChem by several laboratories.
Shown are actives, neighbours in structure and some others; about 2.5% of the full set was active somewhere.
MC4R antagonist: blocks human MC4R cAMP signaling. P32245. MC4R-expressing cells, MTII-stimulated cAMP, LANCE TR-FRET. inhibition, % at 6.5 µM. actives 0.48% (n = 360,000). AID 540295;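 active = inhibition above its plate's cutoff, the mean of tested wells on that plate plus 3 SD, cut at about 29% in these data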
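Test system: U2OS cells stably expressing human melanocortin 4 receptor (MC4R); also added: Melanotan II challenge; compound: 6.5 µM single dose; timing: 30-min compound preincubation, 1-h Melanotan II challenge, 1-h detection, room temperature; signal: Eu-cAMP/anti-cAMP TR-FRET, emission 671 nm; repeats: one well per compound, no replicates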
PG9 binder: PG9 antibody binding by small molecule | TR-FRET gp120-PG9 antibody binding | inhibition, % at 6.7 µM | actives 0.43% (n = 360,000) | AID 624416; in the data active = inhibition above about 8.5%
NR1D1 modulator: modulates human Rev-erb alpha binding to DNA. P20393. AID 1259318. Rev-erbα–FITC-DNA binding, fluorescence polarization, 90 min. actives 0.79% (n = 370,000). activity, % at 10 µM;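 active = activity above about 14%, limit read from the data; passing the limit was not always enough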
MC4R ag barr: activates human MC4R beta-arrestin recruitment; actives 0.98% (n = 360,000); activation, % at 8.9 µM; P32245; AID 540308; U2OS MC4R beta-arrestin complementation, luminescence; percent of melanotan II response, DMSO zero;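 active = activation above a per-plate cutoff, the mean activation of sample wells on that plate plus 3 SD, cut at about 8% in these data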
NTR1 agonist: agonists of human neurotensin receptor NTR1; NTR1-U2OS beta-arrestin-GFP spot imaging, agonist mode; activation, % at 20 µM; actives 0.17% (n = 330,000); AID 493036;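 active = activation at or above 40% of the spot to cytoplasm intensity ratio, with at least 20 cells analyzed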
Target sequence (P30989 whole entry, looked up): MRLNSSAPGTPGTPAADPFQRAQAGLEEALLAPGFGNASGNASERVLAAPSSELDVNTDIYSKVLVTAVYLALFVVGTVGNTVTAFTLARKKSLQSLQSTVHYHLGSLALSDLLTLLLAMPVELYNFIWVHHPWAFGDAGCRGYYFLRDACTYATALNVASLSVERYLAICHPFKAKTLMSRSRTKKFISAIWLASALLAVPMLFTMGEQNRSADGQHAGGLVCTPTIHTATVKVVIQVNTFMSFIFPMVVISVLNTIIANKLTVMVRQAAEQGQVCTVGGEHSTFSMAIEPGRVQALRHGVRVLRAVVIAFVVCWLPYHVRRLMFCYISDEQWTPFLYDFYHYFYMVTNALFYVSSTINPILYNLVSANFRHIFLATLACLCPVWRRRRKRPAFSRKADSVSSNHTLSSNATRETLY
U2OS cAMP counter: U2OS forskolin cAMP inhibition counter-screen. actives 26% (n = 1,600). inhibition, % at 6.5 µM. shares compounds with MC4R antagonist. AID 602193. parental U2OS, LANCE TR-FRET;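 active = mean inhibition over triplicates above the low-control well mean plus 3 SD, set per campaign, cut at about 13% in these data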;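 note: signal is single emission at 671 nm which falls as cellular cAMP rises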
MC4R antag conf: human MC4R cAMP antagonism confirmation; shares compounds with MC4R antagonist; MC4R-expressing cells, MTII-stimulated cAMP, TR-FRET; inhibition, % at 6.5 µM; actives 27% (n = 1,600); AID 602195; in the data active = inhibition above about 29%
Large screens that a line does not name were inactive (follow-up assays come after a bar, where shown).

CCOC(=O)Nc1ccc(Oc2ccccc2)cc1	none
CN(C)C(=O)c1cn(-c2ccc(Cl)cc2)c(=O)c2ccccc12	MC4R antagonist 32 | U2OS cAMP counter inactive | MC4R antag conf inactive
COc1ccc(O)c(/C=N/NC(=S)NCCc2ccccc2)c1	none
CCS(=O)(=O)N1Cc2ccccc2CC1C(=O)N(C)Cc1ccc(OC)c(F)c1 (stereo unspecified)	MC4R antagonist 34 | U2OS cAMP counter inactive | MC4R antag conf inactive
Cc1nn(CC(=O)NNC(=O)c2ccccc2F)c([N+](=O)[O-])c1Br	MC4R antagonist 37.2 | U2OS cAMP counter inactive | MC4R antag conf inactive
COc1ccc(-n2nnnc2S(=O)(=O)CC(=O)N2CCCCC2)cc1	MC4R antagonist 39 | U2OS cAMP counter inactive | MC4R antag conf 51
CC1(C(=O)N2CCC(CO)(Cc3cccc(C(F)(F)F)c3)CC2)CC1	MC4R antagonist 30 | U2OS cAMP counter inactive | MC4R antag conf inactive
COc1cc(C#Cc2ccc3cc(CCO)oc(=O)c3c2)cc(OC)c1	none
Cc1ccc(NC(=O)c2noc3c2CCCCC3)cc1	none
O=C(NCCCO)C(=O)NCc1ccccn1	MC4R antagonist 30 | U2OS cAMP counter inactive | MC4R antag conf inactive
COc1ccc(/C=C(\C#N)C(=O)Nc2cccc3ncccc23)cc1OC	MC4R antagonist 31 | U2OS cAMP counter inactive | MC4R antag conf inactive
CCOC(=O)c1c(C)[nH]c(C(=O)COC(=O)c2c(CC)noc2C)c1C	none
COC(=O)N1C[C@H](OC)[C@H]2C[C@@H]1c1ccccc1O2	none (no result: MC4R antagonist, MC4R ag barr, NTR1 agonist)
CSc1sc(C)cc1C1C(C#N)=C(N)N(c2cccnc2)C2=C1C(=O)CC(C)(C)C2 (stereo unspecified)	MC4R antagonist 29 | U2OS cAMP counter inactive | MC4R antag conf inactive
CCOc1ccc(C(=O)Nc2cc(C)on2)cc1	none
CC(OC(=O)Cn1cnc2c1c(=O)n(C)c(=O)n2C)C(=O)NC(C)c1ccc(Cl)cc1Cl (stereo unspecified)	MC4R antagonist 36 | U2OS cAMP counter inactive | MC4R antag conf inactive
O=C(CSCc1ccc(Cl)cc1Cl)Nc1ccccc1C(=O)Nc1ccc(C(=O)O)cc1	MC4R antagonist 29.9 | U2OS cAMP counter inactive | MC4R antag conf inactive
COc1ccc(C(=O)C2(C(=O)NCCO)CC(c3ccccn3)=NO2)cc1 (stereo unspecified)	none (no result: MC4R antagonist, PG9 binder, MC4R ag barr, NTR1 agonist)
C(=C\c1ccccc1)/C=N/N1CCN(Cc2ccccc2)CC1	MC4R antagonist 30 | U2OS cAMP counter inactive | MC4R antag conf inactive
CC(C)N1Cc2nnn(Cc3ccccc3)c2-c2cc(N3CCCC3)ccc2S1(=O)=O	none (no result: MC4R antagonist, PG9 binder, MC4R ag barr, NTR1 agonist)
CCOc1ccc(-c2nnc(-c3ccccc3)o2)cc1	none
O=C(CSc1nnc(-c2ccc(Cl)cc2)n1C1CCCCC1)NN=Cc1c(O)ccc2ccccc12	none (no result: MC4R antagonist, PG9 binder, MC4R ag barr, NTR1 agonist)
CC1(C)CC[C@]2(C(=O)O)CC[C@]3(C)C(=CC[C@@H]4[C@@]5(C)CC[C@H](O[C@@H]6O[C@H](C(=O)O)[C@@H](O)[C@H](O[C@@H]7OC[C@H](O)[C@H](O)[C@H]7O)[C@H]6O)C(C)(C)[C@@H]5CC[C@]43C)[C@@H]2C1	MC4R antagonist 111 | U2OS cAMP counter 36 | MC4R antag conf inactive
Cc1cccc2sc(N(CCCN(C)C)C(=O)c3ccc(S(=O)(=O)N4CCc5ccccc5C4)cc3)nc12	none
COC(=O)[C@]12C[C@H](CC(=O)NCc3ccc(C)o3)C(=O)N(Cc3cccc4ccccc34)C1=C[C@H](C(C)(C)C)O[C@@H]2C	none (no result: MC4R antagonist, PG9 binder, MC4R ag barr, NTR1 agonist)
N#Cc1ccc(S(=O)(=O)NCC(=O)OCC(=O)N2CCCC2=O)cc1	MC4R antagonist 34 | U2OS cAMP counter 19 | MC4R antag conf inactive
CCN(CC)CCCN=Cc1c(-c2ccccc2)[nH]n(-c2nc3ccccc3s2)c1=O	none
CC(C)(C)OC(=O)[C@H](Cc1ccccc1)NC(=O)c1nc[nH]c1C(=O)N[C@@H](Cc1ccccc1)C(=O)OC(C)(C)C	none
